An excerpt weighted towards active compounds, which were near 1.4% of everything screened.
STAT3 inh-1 – IL-6 driven STAT3 reporter inhibitors, primary screen, U3A cells, luciferase, luminescence, MLSCN library; IL-6 STAT3-luciferase reporter; host cell line lacks STAT1; inhibition, % at 5.5 µM; hit rate 0.89% among 190,000;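 active = inhibition above the mean inhibition across all screened compounds plus 3 SD, cut at about 44% in these data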;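 note: 0% = DMSO only wells and 100% = 100 µM nifuroxazide control wells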
STAT3 act – IL-6 driven STAT3 reporter potentiators, primary screen, U3A cells, luciferase, luminescence, MLSCN library | hit rate 0.91% among 190,000 | AID 871, 2007 | IL-6 STAT3-luciferase reporter; 100% = signal with IL-6 EC80 alone | activation (% of control), % at 5.6 µM;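 active = activation above the screen-wide mean of compound activation plus 3 SD, cut at about 130% in these data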;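 note: 0% = background luminescence of wells with medium and substrate only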
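Material: STAT3-luciferase reporter U3A cells. Controls: IL-6-treated wells, 100% activation. Read-out: % activation versus median of IL-6-stimulated wells. Probe or stimulus: IL-6 stimulus at 33 ng/mL final. Timing: compound 1 h, then IL-6 6 h at 37 °C. Signal: reporter luminescence signal.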
STAT1 inh – STAT1 signaling inhibitors, primary screen, cell-based, HTS, luciferase reporter; AID 920, 2007; inhibition, % at 5.5 µM; hit rate 0.35% among 200,000; NIH 3T3 STAT1-luciferase reporter, IFN-gamma, luminescence;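 active = inhibition above a set limit, the mean inhibition across all tested compounds plus 3 SD, cut at about 34% in these data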;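 note: 0% = IFN-gamma with DMSO and 100% = IFN-gamma with 300 µM nifuroxazide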
Platelet DG rel – inhibitors of platelet dense granule secretion, primary screen, cell-based, MLPCN, human platelets. human platelet-rich plasma, SFLLRN dense granule ATP release, luminescence. inhibition, %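 (compounds screened at 7.5 µM in platelet-rich plasma)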. hit rate 0.22% among 300,000. AID 1663, 2009;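 active = mean replicate score, as percent of positive control, at or above 50; inconclusive = mean below 50 but at least one replicate at or above 50; inactive = mean and every replicate below 50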
PERK inh – block of dimerizer-induced PERK translation repression, primary screen, PERK inhibitor project, CHO PERK-DD cells, SEAP luminescence, HTS | CHO PERK-DD fusion, SEAP luminescence translation reporter | inhibition, % at 5.6 µM | hit rate 0.17% among 220,000 | AID 1416, 2008;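 active = inhibition above the mean inhibition of all tested compounds plus 3 SD, set separately per screening campaign, cut at about 2.9% in these data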;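 note: PERK kinase domain activated by AP20187 dimerizer at 100 nM; 0% = DMSO with dimerizer and 100% = rapamycin at 8.4 µM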
STAT3 inh-2 – STAT3 reporter inhibitors, retest of hits, confirmation, U3A cells, luciferase, luminescence | shares compounds with STAT3 inh-1 | IL-6 STAT3 luciferase reporter; cell line lacks STAT1 | inhibition, % at 5.7 µM | hit rate 45% among 1,200 | AID 1265, 2008;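 active = inhibition above the hit cutoff computed for the primary STAT3 screen, cut at about 44% in these data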;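 note: 0% = IL-6 plus DMSO and 100% = IL-6 plus nifuroxazide control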
NFkB inh 2 – NF-kB reporter inhibitors in human cells, confirmation, counter-screen for STAT3 inhibitor project, cell-based, HEK293T, luciferase, TNF-alpha stimulus. shares compounds with STAT3 inh-1. TNF-alpha induced. inhibition, % at 5.7 µM. hit rate 36% among 1,200. AID 1308, 2008;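 active = inhibition above the mean of solvent-only control wells plus 3 SD, cutoff set per campaign, cut at about 13% in these data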;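 note: 0% = TNF-alpha with DMSO and 100% = TNF-alpha with MG high control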
STAT1 inh 2 – STAT1 reporter inhibitors, IFN-gamma induced, confirmation, counter-screen for STAT3 inhibitor project, cell-based, NIH 3T3, luciferase luminescence; shares compounds with STAT3 inh-1; NIH 3T3 STAT1-luciferase reporter; inhibition, % at 5.7 µM; hit rate 27% among 1,200; AID 1317, 2008;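 active = inhibition above the mean plus 3 SD of solvent-only control wells, limit set per screening run, cut at about 16% in these data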;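 note: 0% = DMSO with IFN-gamma and 100% = nifuroxazide control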
Active calls of the source: *; ? = inconclusive; · = no result given.

SMILES	STAT3 inh-1	STAT3 act	STAT1 inh	Platelet DG rel	PERK inh	STAT3 inh-2	NFkB inh 2	STAT1 inh 2
Cc1nc2nc(-c3ccc(Cl)cc3)cn2nc1C	66.0*	47.0	6.0	7.9	-0.2	39.8	-13.4	-83.8
O=C(O)[C@@H]1CCCC[C@@H]1C(=O)N1CCc2ccccc2C1CN1C(=O)c2ccccc2C1=O (stereo partly drawn)	58.6*	54.4	23.9	·	1.8	52.8*	19.3*	22.5*
O/C(=C\c1ccc2ccccc2n1)c1ccc(O)cc1O	60.9*	52.2	4.1	25.6	1.0	28.5	-20.8	-87.9
COc1ccc(-c2cn3nc4c(nc3n2)CCCC4)cc1	70.2*	41.8	-7.4	·	0.0	-17.1	-5.7	-10.4
COc1ccc(C(=O)N(C)Cc2ccccn2)cc1OC1CCN(C(C)C)CC1	·	·	·	8.1	·	·	·	·
Cc1cc(C(=O)CSc2nnc(-c3cccc(F)c3)n2N)c(C)n1Cc1ccc2c(c1)OCO2	47.0*	64.8	13.6	2.8	-0.4	39.4	12.7	10.0
O=C(Nc1ccc(C(=O)N2CCCCC2)cc1)c1ccccc1Cl	·	·	·	7.1	·	·	·	·
Cc1c(Cl)cccc1NC(=O)c1ccc(OCC(=O)NCc2ccccc2)cc1	-13.1	109.7	1.9	11.2	0.5	·	·	·
ClCC1=Nc2cccc3cccc(c23)N1	·	·	·	-3.5	-0.1	·	·	·
CC1CCN(S(=O)(=O)c2ccc3c(c2)oc(=O)n3CC(=O)NCc2ccc3c(c2)OCO3)CC1	43.5*	68.3	12.2	0.2	0.1	37.7	10.2	16.7*
Cn1ccnc1SCC(=O)Nc1ccc2c(c1)OC(F)(F)O2	33.2	75.4	-0.6	?	0.6	·	·	·
Clc1ccc(-n2ncc3c(N4CCCCCC4)ncnc32)cc1	87.2*	28.9	1.9	9.0	0.8	70.9*	49.3*	12.3
O=C1NC(=O)C2(CCCCCCCCCCC2)N1	·	·	·	-1.0	·	·	·	·
COc1cccc(C(=O)Nc2nnc(S(=O)(=O)N(C)Cc3ccc(F)cc3)s2)c1	·	·	·	-3.8	·	·	·	·
O=C(Nc1ccc(Oc2cccnc2)cc1)c1ccc([N+](=O)[O-])cc1	69.2*	44.6	11.5	2.2	0.0	65.0*	23.5*	1.2
COC(=O)C(N)Cc1ccc(O)cc1 (stereo not drawn)	-3.5	103.1	1.7	3.2	0.3	·	·	·
COc1ccc(Cl)cc1C(=O)NC(C)C	5.8	96.9	-9.4	6.3	0.7	·	·	·
COc1cc(NC(=S)N2CCN(C/C=C/c3ccccc3)CC2)cc(OC)c1	4.8	98.4	-3.4	56.6*	-0.6	·	·	·
CCOc1ccc(OCc2ccc(C(=O)OCc3ccccn3)o2)cc1	45.7*	65.4	9.0	-4.7	0.4	14.6	-20.4	-19.3
O=C(Nc1ccc(Cl)cc1)Nc1ccccc1C(=O)O	61.5*	50.1	24.7	52.5*	0.1	8.8	-4.4	-67.9
O=[N+]([O-])c1ccc(/C=C/c2ccc3cccc(O)c3n2)cc1	·	·	·	-8.5	·	·	·	·
Nc1nc(Cl)cc(N2CCC(c3cc(-c4ccc(Cl)cc4)n[nH]3)CC2)n1	52.6*	61.1	24.2	-7.3	-2.0	45.6*	-3.4	21.0*
COc1ccc(-c2ccc3ccccc3n2)cc1	55.0*	54.9	23.2	3.9	0.5	17.8	-22.8	-107.3
COc1ccc(C(=O)c2sc(Nc3ccccc3)c(C(=O)Nc3ccc(OC)c(OC)c3)c2N)cc1	22.6	81.4	6.5	-0.1	-0.4	·	·	·
CC(=O)c1ccc(N=Nc2ccc(N(C)C)cc2)cc1	52.5*	56.2	-19.3	26.4	0.4	47.4*	22.4*	-68.7
SMILES	STAT3 inh-1	STAT3 act	STAT1 inh	Platelet DG rel	PERK inh	STAT3 inh-2	NFkB inh 2	STAT1 inh 2
Cc1ccc(/C=C/c2nc3ccccc3[nH]2)o1	53.7*	58.8	10.5	28.7	0.1	-15.5	-14.7	-34.3
N#Cc1ccsc1NC(=O)c1cccc(-n2cnnn2)c1	·	·	·	-0.1	·	·	·	·
CCn1cc(C(=O)N2CCc3ccccc32)c(=O)c2cc(S(=O)(=O)N(C)C3CCCCC3)ccc21	-4.3	107.2	2.4	-5.5	-1.2	·	·	·
CCOC(=O)C1(CCc2ccccc2)CCN(C(=O)C2CCOCC2)CC1	3.0	101.2	-0.1	0.6	0.4	·	·	·
Cc1cc(C)c2oc(-c3cccc(N)c3)nc2c1	·	·	·	-8.1	·	·	·	·
CN(Cc1ccccc1)C1=CC(=[N+]2CCCC2)CC(C)(C)C1	·	·	·	4.3	0.4	·	·	·
COC(=O)/C(=N/Nc1ccccc1C)Sc1nnc(C(O)c2ccccc2)n1-c1ccccc1 (stereo not drawn)	5.1	95.9	5.6	2.3	0.7	·	·	·
N/C(=N\OC(=O)c1cccc(Cl)c1)c1ccccn1	74.2*	39.0	24.5	11.7	0.7	-5.1	-29.2	-86.7
CCOC(=O)Cn1c(C)c(C#N)c2ccccc21	-0.4	105.5	5.2	6.7	-0.1	·	·	·
Cc1cccc(Nc2nc(-c3c(C)nc4ccccn34)cs2)c1	58.0*	56.4	12.3	21.1	-0.3	62.3*	17.8*	15.6
COc1ccc(NC(=O)C2=C(C)Nc3nc(CCCO)nn3C2c2ccc(OC)c(OC)c2)cc1 (stereo not drawn)	10.6	95.1	-8.7	6.5	1.9	·	·	·
Fc1ccc(-c2nc3n(n2)Cc2ccccc2-3)cc1	-14.8	116.7	-14.7	·	0.9	·	·	·
c1ccc(CC2CCN(c3ncnc4sccc34)CC2)cc1	83.2*	32.5	26.0	5.2	-0.3	78.9*	12.5	7.7
COc1ccc(NC(=O)CSc2ncccc2C(=O)OC(C)C)cc1OC	50.6*	61.1	16.8	-0.3	-1.6	37.3	7.6	17.0*
O=C(NC(=S)Nc1ccc(N2CCCCC2)c(Cl)c1)c1ccc2c(c1)OCCO2	64.2*	51.6	4.3	10.4	0.6	66.0*	21.5*	4.5
Cc1cccc(/C(N)=N/OC(=O)c2ccoc2C)c1	·	·	·	36.9	·	·	·	·
Cc1c(C(=O)Nc2ccccc2)csc1-c1ccccc1	55.4*	54.5	-36.5	29.7	0.7	33.2	-21.9	-111.1
O=C(c1ccc2c(=O)n(-c3ccccc3)c(=S)[nH]c2c1)N1CCCCC1	46.7*	62.5	25.5	5.0	0.5	50.6*	14.5*	24.9*
Cc1ccc(-c2nc3cc(NC(=O)C(C)C)ccc3o2)cc1C	60.7*	50.4	-105.5	-4.1	0.8	14.5	-32.3	-203.5
